# In the library only some 2.5% were active in any assay of this set; here they are far more common.
# TDP2 inh = TDP2 (human) inhibition, absorbance primary screen. O95551. recombinant TDP2, T5PNP hydrolysis, p-nitrophenol absorbance 415 nm. inhibition, % at 12.8 µM. 370,000 tested, 0.34% active;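 active = inhibition above the mean of all tested compounds plus 3 SD, set per campaign, cut at about 25% in these data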
#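 Assay system: Recombinant human TDP2 | Quantity: 120 nM TDP2 per well | Incubation: 2 h at 37 °C | Signal: Epi absorbance | Evaluation: Percent inhibition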
# PRMT1 FP inh = PRMT1 (human) inhibition, primary screen; Q99873; recombinant PRMT1, activity-based probe fluorescence polarization; inhibition, % at 2.79 µM; 370,000 tested, 1.3% active;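 active = inhibition above about 21% made by adding two undisclosed values, limit read from the data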
# Target sequence (Q99873 whole entry, looked up): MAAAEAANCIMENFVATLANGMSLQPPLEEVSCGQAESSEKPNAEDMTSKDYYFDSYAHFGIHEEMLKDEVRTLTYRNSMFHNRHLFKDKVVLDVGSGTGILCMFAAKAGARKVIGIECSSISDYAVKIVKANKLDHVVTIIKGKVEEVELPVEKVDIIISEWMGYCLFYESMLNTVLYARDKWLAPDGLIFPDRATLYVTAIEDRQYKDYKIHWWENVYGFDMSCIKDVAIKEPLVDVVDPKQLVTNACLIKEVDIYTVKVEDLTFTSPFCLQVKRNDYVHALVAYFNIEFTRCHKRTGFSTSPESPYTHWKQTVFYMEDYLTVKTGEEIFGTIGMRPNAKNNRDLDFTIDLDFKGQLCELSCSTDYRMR
# PAD4 FP inh = blocks human protein arginine deiminase 4. Q9UM07. recombinant PAD4, RCA probe fluorescence polarization. inhibition, % at 6.36 µM. 330,000 tested, 0.41% active. AID 485272;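 active = percent inhibition above a cutoff equal to the mean of all tested compounds plus 3 SD, cut at about 15% in these data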
# CTSL1 counter = cathepsin L1 inhibition, PFM18AAP counter-screen. 300,000 tested, 0.49% active. recombinant F. hepatica cathepsin L1, Z-Leu-Arg-MCA fluorescence. inhibition, % at 5.96 µM. AID 1906;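 active = inhibition above the mean of all tested compounds plus 3 SD, set per screening campaign, cut at about 17% in these data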
# GSTO1 inh = GSTO1 inhibition, counter-screen for RBBP9 inhibitors; P78417; recombinant GSTO1, activity-based probe fluorescence polarization; inhibition, % at 5.96 µM; 300,000 tested, 1.1% active; AID 1974;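 active = inhibition above the campaign mean inhibition plus 3 SD, cut at about 35% in these data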
# Target sequence (P78417 whole entry, looked up): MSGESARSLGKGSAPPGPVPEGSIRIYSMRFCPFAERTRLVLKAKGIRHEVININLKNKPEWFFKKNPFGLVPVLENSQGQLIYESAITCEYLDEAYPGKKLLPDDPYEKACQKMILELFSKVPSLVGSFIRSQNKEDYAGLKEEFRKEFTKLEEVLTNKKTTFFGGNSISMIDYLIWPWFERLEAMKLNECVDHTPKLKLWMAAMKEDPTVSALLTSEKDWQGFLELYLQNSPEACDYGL
# PRMT1 inh conf = confirmation of human PRMT1 inhibitors. recombinant His-PRMT1, activity-based probe fluorescence polarization. shares compounds with PRMT1 FP inh. 3,300 tested, 42% active. inhibition, % at 2.79 µM. AID 687036;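 active = mean inhibition across replicates above the hit cutoff derived for the earlier primary screen, cut at about 22% in these data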
# A number is an active result; – = inactive; · = no result given.
SMILES,TDP2 inh,PRMT1 FP inh,PAD4 FP inh,CTSL1 counter,GSTO1 inh,PRMT1 inh conf
CC(C)C(=O)N[C@H]1[C@H](O)CCC[C@@]12C(=O)N(Cc1ccccc1)c1ccccc12,–,–,·,·,·,·
Cc1c(C)n(CC(O)CN2CCCCC2)c2ccccc12 (centres undefined),–,–,–,–,–,·
Cn1c(=O)c2[nH]c(SCC(=O)NCCc3cccc(F)c3)nc2n(C)c1=O,–,–,·,·,·,·
Cc1ccc(/C=C/C(=O)N2CCN(S(=O)(=O)c3ccc(C)c(C)c3)CC2)o1,–,37,–,–,–,52
Cc1ccc(-c2cc(C(=O)NN=Cc3cccc4ccccc34)[nH]n2)cc1C,–,–,·,·,·,·
Cc1ccc(N2C(=O)CC(Sc3nc4ccccc4o3)C2=O)cc1Cl (centres undefined),–,50,–,–,–,37
O=C1N2CCCc3cccc(c32)C12Nc1ccccc1S2 (centres undefined),–,39.7,·,·,·,22.9
Cc1sc2ncnc(N(C)Cc3cccs3)c2c1C,–,–,–,–,–,·
CCn1c(SCC(=O)Nc2ccccc2-c2ccccc2)nnc1-c1ccc(Cl)cc1,–,–,·,·,·,·
CCOC(=O)C1CCCN(C2CC(=O)N(c3cccc(C)c3)C2=O)C1 (centres undefined),–,63,–,–,–,–
O=C(Nc1cccc(C(=O)O)c1)/C(=C\c1ccco1)NC(=O)c1ccccc1Cl,–,30,–,–,–,–
Cn1cnnc1Sc1nc([N+](=O)[O-])nn1C,–,–,–,–,–,·
CC(C)CC(NC(=O)OC(C)(C)C)C(=O)NCc1ccccc1 (centres undefined),–,–,–,–,–,·
O=C(CSc1ccccn1)Nc1ccc2c(c1)OCO2,–,–,–,–,–,·
COc1cc(-c2cc(=O)c3ccc(O)cc3o2)cc(OC)c1OC,–,–,·,·,·,·
CCC(C(=O)Nc1ccccc1N1CCCC1)c1cccc(Cl)c1 (centres undefined),–,–,·,·,·,·
O=C1CCCC2=C1Sc1ccccc1N2,–,36.6,–,–,–,–
Cc1cc(C)cc(N2C(=O)CC(Sc3nnnn3-c3ccccc3)C2=O)c1 (centres undefined),–,56,–,–,–,55
CNc1ccc(Br)cc(C(=O)/C=C/c2cccc(OC)c2OC)c1=O,–,30,–,–,–,–
COc1ccc2c(c1)CNC2CS(=O)(=O)NCc1ccc(F)cc1 (centres undefined),–,–,·,·,·,·
CCN1/C(=C/C=C/C=C/C=C/c2sc3ccccc3[n+]2CC)Sc2ccccc21,–,53,–,–,–,23
O=C(CCc1ccccc1)N[C@H]1[C@@H](OC(=O)c2cccnc2)CCC[C@@]12C(=O)N(Cc1ccccc1)c1ccccc12,–,–,·,·,·,·
Cc1ccc(NC(=O)/C=C\C(=O)O)c([N+](=O)[O-])c1,–,65,–,–,–,–
COc1ccc2cc(C(c3nnnn3C(C)(C)C)N3CCSCC3)c(=O)[nH]c2c1 (centres undefined),–,34,–,–,–,–
CC[n+]1c(C)sc2cc(C)ccc21,–,74,–,–,–,–
SMILES,TDP2 inh,PRMT1 FP inh,PAD4 FP inh,CTSL1 counter,GSTO1 inh,PRMT1 inh conf
CCOC(=O)CC[C@@H]1CC[C@]2(CCCN(Cc3nccs3)C2)O1,–,–,·,·,·,·
C=CCSC1=C(C#N)C(c2ccccc2Cl)CC(=O)N1 (centres undefined),–,46,–,–,–,–
C[C@@H](C(=O)O)[C@@H]1C[C@@]1(C)[C@@H](NC(=O)OCc1ccccc1)c1ccccc1,–,–,–,–,–,·
S=c1[nH]c(-c2ccccc2)cn1/N=C/c1cccs1,–,45.3,–,–,–,22.1
CCN(CC)CCN1C(=O)c2cccc3cc(N)cc(c23)C1=O,–,25,–,–,–,22
Cc1cccc(-c2n[nH]c(=S)n2/N=C/C=C/c2ccco2)c1,–,46,–,–,–,–
N#CCc1c(C#N)c(N)nc(N2CCN(c3ccc(F)cc3)CC2)c1C#N,–,–,–,–,–,·
CCCC1CCC2(CCCN2CCOC(=O)Nc2ccc(Br)cc2)CC1 (centres undefined),–,–,·,·,·,·
COC(=O)C1=C(C)N(Cc2ccc(C(F)(F)F)cc2)C(=NCc2ccccc2)NC1c1ccc(C(F)(F)F)cc1 (centres undefined),–,–,·,·,·,·
O=C(O)/C=C\C(=O)Nc1cc(O)ccc1[N+](=O)[O-],–,–,–,–,–,·
O=S(=O)(O)c1cc(Cl)cc(N=Nc2ccc(O)cc2O)c1O,–,86,·,·,·,65
CCN(CC)C(=O)CC[C@@H]1CC[C@]2(CCCN(S(=O)(=O)c3ccccc3)C2)O1,–,–,·,·,·,·
O=C(C(=NNc1ccccc1)c1ccccc1)c1ccccc1,–,–,·,·,·,·
O=S1(=O)c2c(cccc2N2CCC[C@H]2CO)OCCCN1C1CC1,–,–,·,·,·,·
NC(=O)C1(N2CCCCC2)CCN(C2CC(=O)N(Cc3cccs3)C2=O)CC1 (centres undefined),–,–,–,–,–,·
Cc1cccc(CS(=O)(=O)c2ncc(Cl)c(C(=O)Nc3c(C)cccc3C)n2)c1,–,25,–,–,–,–
CCCCC[C@H](O)/C=C/[C@H]1[C@H](O)CC(=O)[C@@H]1CCCCCCC(=O)O,·,·,–,–,–,·
CC(=O)c1cc(-c2ccccc2)n(CC(=O)NCc2ccccc2Cl)c1C,–,–,·,·,·,·
CCCOc1cccc(C2C(C(=O)c3ccco3)=C(O)C(=O)N2c2nnc(C)s2)c1 (centres undefined),–,32,–,–,–,–
Cc1nnc(N2C(=O)C(O)=C(C(=O)c3ccco3)C2c2ccc(F)cc2)s1 (centres undefined),–,40,–,–,–,–
C=c1[nH]cc(C(C)c2c(C)n(C)c3ccccc23)/c1=C/C (centres undefined),–,–,·,·,·,·
CC(C)OC(=O)c1ccc(NC(=O)c2ccccc2)cc1,–,–,–,–,–,·
N#CCCn1cc(C(=O)N2CCCCC2)c(-c2ccc([N+](=O)[O-])cc2)n1,–,–,–,–,–,·
CCCOc1ccc(N2C(=O)CC(N3CCC(C(=O)OCC)CC3)C2=O)cc1 (centres undefined),–,56,–,–,–,–
O=C1C=CC(=O)c2c(O)c(N3CCN(CCOCCO)CC3)c(Br)c(O)c21,–,66,·,·,·,93
SMILES,TDP2 inh,PRMT1 FP inh,PAD4 FP inh,CTSL1 counter,GSTO1 inh,PRMT1 inh conf
O=C(C1CCN(C2CC(=O)N(c3cccc(Cl)c3)C2=O)CC1)N1CCCCCC1 (centres undefined),–,29,–,–,–,–
O=C(CN1C(=O)C2CCCCN2C(=O)c2ccccc21)N1CCCC1 (centres undefined),–,–,·,·,·,·
COC(=O)C[C@H]1CC[C@@H]2[C@@H](COc3ccc(NC(=O)Nc4ccccc4OC)cc3C(=O)N2C)O1,–,–,·,·,·,·
CC(C)(C)OC(=O)NCC12C=CC(O1)C1C(=O)N(Cc3ccccc3)C(=O)C12 (centres undefined),–,47,–,–,–,–
CCOc1ccc(-n2c(SCC(=O)Nc3ccc4cn[nH]c4c3)nnc2-c2ccncc2)cc1,–,–,·,·,·,·
COc1ccc(C(=O)c2[nH]c(N)c(C(=O)c3ccccc3)c2-c2ccc(OC)c(OC)c2)cc1,–,–,·,·,·,·
CCN1/C(=C/C=C/C=C/c2sc3ccccc3[n+]2CC)Sc2ccccc21,·,·,–,–,–,·
CCS(=O)(=O)C1=NN2C(=N)/C(=C\c3ccc(SCc4ccco4)o3)C(=O)N=C2S1,–,29.6,·,·,·,–
CN(CCCOC(=O)CC1C=CCC1)C1CN(Cc2cn(Cc3ccccc3Cl)nn2)S(=O)(=O)C1 (centres undefined),–,–,·,·,·,·
CCCCN(C)C(=O)c1oc(=O)c2ccccc2c1-c1ccc(C)cc1,–,–,·,·,·,·
